Source: publication PMC9064050 (RSC Advances, 2019)
Converted amounts (≈) assume the structure as drawn.

Legend:
[1] = biological target: bovine serum albumin (BSA) (Bos taurus, UniProt P02769); experiment: BSA binding assay by absorption titration
[2] = tested on: Mucor indicus; experiment: Kirby–Bauer agar disc diffusion; format: cell-based; details: for inhibition%: eqn (20); for zone of inhibition at 100 µM: Mucor indicus, read-out: diameter of clear zone inhibition
Procedure, shortened: (§1)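 Kirby–Bauer disc diffusion on Mueller–Hinton agar (pH 7.2, autoclaved 121 °C for 15 min, ~4 mm deep, held 2–8 °C for 24 h). Plates spread with 24 h cultures. 6 mm discs loaded with 20 μL of 100 μM test compound. Bacteria incubated at 37 °C for 48 h; fungi at 22 °C for 7 days. Clear-zone diameter measured by ruler; % inhibition by eqn (20) against 6 mm control.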

[3] = Ferric reducing antioxidant power; details: 240 µM, 700 nm
Procedure, shortened: (§2)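 Absorbance read at 517 nm (DPPH), 230 nm (hydroxyl), 590 nm (superoxide), 546 nm (nitric oxide) and 700 nm (FRAP). FRAP measures the rise in absorbance from Fe3+→Fe2+ reduction with ferricyanide. IC50 taken from % inhibition vs concentration plots.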

[4] = DPPH radical scavenging assay; details: 240 µM, 517 nm
Procedure, shortened: as §2

[5] = Superoxide scavenging assay; details: 240 µM, 590 nm
Procedure, shortened: as §2

[6] = tested on: CT-DNA; experiment: Nuclease activity by gel electrophoresis in presence of H2O2; format: biochemical; details: CT-DNA + H2O2, agarose gel
Procedure, shortened: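 Chemical nuclease assay: CT-DNA with test compound plus H2O2 in Tris–HCl buffer, pH 7.2. Products run on agar gel electrophoresis and imaged under a UV transilluminator. Band migration compared with a DNA + H2O2 control.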

[7] = tested on: Chromobacterium violaceum; experiment: Kirby–Bauer agar disc diffusion; format: cell-based; details: C = (−)Chromobacterium violaceum
Procedure, shortened: as §1

[8] = Hydroxyl radical scavenging assay; details: 240 µM, 230 nm
Procedure, shortened: as §2

[9] = tested on: CT-DNA; experiment: DNA binding by electronic absorption titration; details: Wolfe–Shimmer method; 298 K, pH 7.2
Procedure, shortened: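 UV-Vis titration at a fixed complex concentration of 100 μM in 5 mM Tris–HCl/50 mM NaCl, pH 7.2, 25 °C. CT-DNA varied 0–150 μM, with [DNA] expressed in base pairs. Kb (Wolfe–Shimmer) taken as the slope-to-intercept ratio of [DNA]/(εa−εf) vs [DNA].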

[10] = tested on: Shigella flexneri; experiment: Kirby–Bauer agar disc diffusion; format: cell-based; details: E = (−)Shigella flexneri
Procedure, shortened: as §1

[11] = tested on: human lung cancer (A549); experiment: In vitro anticancer MTT assay; format: cell-based; details: 50% cell death following 72 h exposure
Procedure, shortened: (§3)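 MTT viability: cells seeded at 1 × 10^5 per well and incubated 24 h at 37 °C, 5% CO2. Treated with test compound at 10–100 μg mL−1 (from DMSO). Medium removed, wells PBS-washed, RPMI-1640 plus MTT (5 mg mL−1 solution) added for 4 h at 37 °C. Formazan dissolved in DMSO, read at 570 nm. Triplicate wells; IC50 from % viability; cisplatin as reference.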

[12] = tested on: Salmonella enteric serovar typhi; experiment: Kirby–Bauer agar disc diffusion; format: cell-based; details: B = (−)Salmonella enteric serovar typhi
Procedure, shortened: as §1

[13] = tested on: Bacillus cereus; experiment: Kirby–Bauer agar disc diffusion; format: cell-based; details: G = (+)Bacillus cereus
Procedure, shortened: as §1

[14] = tested on: Escherichia coli; experiment: Kirby–Bauer agar disc diffusion; format: cell-based; details: A = (−) Escherichia coli
Procedure, shortened: as §1

[15] = tested on: Pseudomonas aeruginosa; experiment: Kirby–Bauer agar disc diffusion; format: cell-based; details: D = (−)Pseudomonas aeruginosa
Procedure, shortened: as §1

[16] = tested on: Aspergillus niger; experiment: Kirby–Bauer agar disc diffusion; format: cell-based; details: for inhibition%: eqn (20); for zone of inhibition at 100 µM: Aspergillus niger, read-out: diameter of clear zone inhibition
Procedure, shortened: as §1

[17] = tested on: EB–DNA; experiment: Competitive binding
Procedure, shortened: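 EB displacement fluorescence titration: CT-DNA 100 μM with EB in 50 mM Tris–HCl/1 mM NaCl buffer (pH 7.2), test compound 0–120 μM. Emission at 610 nm. KSV and Kq from Stern–Volmer (τ0 = 10^−8 s); Kass and n from log(F0−F)/F vs log[Q]; KLB from 1/(F0−F) vs 1/[Q]; KSC and n from Scatchard. Kapp from KEB[EB] = Kapp[compound] at 50% EB-fluorescence loss (KEB = 10^7 M−1, EB 50 μM).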

[18] = tested on: normal human dermal fibroblast (NHDF); experiment: MTT assay on normal cells; format: cell-based; details: normal cell line; 50% cell death following 72 h exposure
Procedure, shortened: as §3

[19] = tested on: Candida albicans; experiment: Kirby–Bauer agar disc diffusion; format: cell-based; details: for inhibition%: eqn (20); for zone of inhibition at 100 µM: Candida albicans, read-out: diameter of clear zone inhibition
Procedure, shortened: as §1

[20] = Nitric oxide scavenging assay; details: 240 µM, 546 nm
Procedure, shortened: as §2

[21] = tested on: Staphylococcus aureus; experiment: Kirby–Bauer agar disc diffusion; format: cell-based; details: F = (+)Staphylococcus aureus
Procedure, shortened: as §1

[22] = tested on: breast (MCF-7); experiment: In vitro anticancer MTT assay; format: cell-based, human; details: 50% cell death following 72 h exposure
Procedure, shortened: as §3

[23] = tested on: liver cancer (HepG2); experiment: In vitro anticancer MTT assay; format: cell-based, human; details: 50% cell death following 72 h exposure
Procedure, shortened: as §3

[24] = tested on: CT-DNA; experiment: DNA thermal denaturation by absorption; format: binding
[25] = tested on: EB–DNA; details: at the concentration of 50 μM EB; cited from earlier work
[26] = 20 μL of 100 μM per disc, control 6 mm

Sequence of bovine serum albumin (BSA) (P02769 25-607): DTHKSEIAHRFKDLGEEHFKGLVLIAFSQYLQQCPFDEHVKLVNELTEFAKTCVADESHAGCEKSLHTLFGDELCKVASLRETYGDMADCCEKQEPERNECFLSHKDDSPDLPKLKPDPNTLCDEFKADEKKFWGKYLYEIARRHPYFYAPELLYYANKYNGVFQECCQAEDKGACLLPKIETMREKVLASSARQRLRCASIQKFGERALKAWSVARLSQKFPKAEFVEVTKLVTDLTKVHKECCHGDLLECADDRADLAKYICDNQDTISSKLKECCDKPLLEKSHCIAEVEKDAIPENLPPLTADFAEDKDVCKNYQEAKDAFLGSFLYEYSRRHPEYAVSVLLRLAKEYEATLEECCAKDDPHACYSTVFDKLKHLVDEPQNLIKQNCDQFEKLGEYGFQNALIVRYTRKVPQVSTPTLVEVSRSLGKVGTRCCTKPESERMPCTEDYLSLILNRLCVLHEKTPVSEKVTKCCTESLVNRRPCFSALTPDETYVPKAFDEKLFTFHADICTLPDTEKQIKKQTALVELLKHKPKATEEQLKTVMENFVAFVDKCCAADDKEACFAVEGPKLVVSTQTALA

SMILES: Oc1ccc(Br)cc1C=NCCN1CCOCC1 [HL, 2-(-(2-morpholinoethylimino)methyl)-4-bromophenol]
- Chromism (%H), hyperchromism ([1]; BSA absorption, pH 7.2, 25 °C): 34.27%
- Δλ (nm), bound vs free ([1]; blue-shift of BSA band, pH 7.2, 25 °C): 02 nm
- Gibb's free energy change ([1]; from Kapp): -5.595 kcal/mol
- diameter of clear zone inhibition ([2]; J = Mucor indicus, 20 μL of 100 μM per disc, control 6 mm): 17 mm
- inhibition% ([2]; J = Mucor indicus): 65%
- % Inhibition, ferric reducing power [3]: 54.29%
- % Inhibition, DPPH [4]: 50.64%
- % Inhibition, superoxide [5]: 50.62%
- DNA cleavage efficacy [6]: inactive
- diameter of clear zone inhibition [7, 26]: 12 mm
- inhibition% ([7]; eqn (20)): 50%
- % Inhibition, hydroxyl radical [8]: 51.78%
- Kb, WS method (intrinsic DNA binding constant) [9]: 10000 M⁻¹
- diameter of clear zone inhibition [10, 26]: 17 mm
- inhibition% ([10]; eqn (20)): 65%
- IC50 A549 [11]: 31.74 µg/mL (≈ 101 µM)
- diameter of clear zone inhibition [12, 26]: 12 mm
- inhibition% ([12]; eqn (20)): 50%
- diameter of clear zone inhibition [13, 26]: 10 mm
- inhibition% ([13]; eqn (20)): 40%
- diameter of clear zone inhibition ([14]; 20 μL of 100 μM per disc, control (DMSO) = 6 mm): 14 mm
- inhibition% ([14]; from zone diameter, eqn (20)): 57%
- diameter of clear zone inhibition [15, 26]: 12 mm
- inhibition% ([15]; eqn (20)): 50%
- diameter of clear zone inhibition ([16]; H = Aspergillus niger, 20 μL of 100 μM per disc, control 6 mm): 25 mm
- inhibition% ([16]; H = Aspergillus niger): 76%
- KLB (Lineweaver–Burk binding constant) [17]: 1498 M⁻¹
- KSV (Stern–Volmer binding constant), Method-I [17]: 4658 M⁻¹
- Kass (association binding constant), Stern–Volmer Method-II [17]: 1924 M⁻¹
- Apparent binding constant Kapp ([17]; KEB[EB] = Kapp[compound], 50% reduction of EB fluorescence): 269932 M⁻¹
- KSC (Scatchard binding constant) ([17]; Scatchard analysis): 10942 M⁻¹
- IC50 NHDF [18]: 66.72 µg/mL (≈ 213 µM)
- diameter of clear zone inhibition ([19]; I = Candida albicans, 20 μL of 100 μM per disc, control 6 mm): 12 mm
- inhibition% ([19]; I = Candida albicans): 50%
- % Inhibition, nitric oxide [20]: 50.20%
- diameter of clear zone inhibition [21, 26]: 10 mm
- inhibition% ([21]; eqn (20)): 40%
- IC50 MCF-7 [22]: 26.67 µg/mL (≈ 85.2 µM)
- IC50 HepG2 [23]: 27.48 µg/mL (≈ 87.7 µM)
- Binding constant Kr at 298 K [24]: 10038 M⁻¹

SMILES: CC[n+]1c(-c2ccccc2)c2cc(N)ccc2c2ccc(N)cc21 [EB, ethidium bromide]
- KEB (binding constant of EB to DNA) [25]: 10^7 M^−1

SMILES: CC(=O)N1CCN(c2ccc(OCC3COC(Cn4ccnc4)(c4ccc(Cl)cc4Cl)O3)cc2)CC1 (centres unmarked) [Ketokonazole, ketokonazole]
- inhibition% ([2]; J = Mucor indicus): 67%
- zone of inhibition at 100 µM [2]: 18 mm
- zone of inhibition at 100 µM [16]: 16 mm
- inhibition% ([16]; H = Aspergillus niger): 63%
- zone of inhibition at 100 µM [19]: 18 mm
- inhibition% ([19]; I = Candida albicans): 67%

SMILES: C[C@@H]1[C@H](O)[C@@H](C)/C=C/C=C/C=C/C=C/C=C/C=C/C=C/[C@H](O[C@@H]2O[C@H](C)[C@@H](O)[C@H](N)[C@@H]2O)C[C@@H]2O[C@](O)(C[C@@H](O)C[C@@H](O)[C@H](O)CC[C@@H](O)C[C@@H](O)CC(=O)O[C@H]1C)C[C@H](O)[C@H]2C(=O)O [Amphotericin B, amphotericin B]
- inhibition% ([2]; J = Mucor indicus): 65%
- zone of inhibition at 100 µM [2]: 17 mm
- zone of inhibition at 100 µM [16]: 15 mm
- inhibition% ([16]; H = Aspergillus niger): 60%
- zone of inhibition at 100 µM [19]: 17 mm
- inhibition% ([19]; I = Candida albicans): 65%
